Experimental data taken from ChEMBL document CHEMBL5356993, “Novel pyrazolo[3,4-d]pyrimidine derivatives: design, synthesis, anticancer evaluation, VEGFR-2 inhibition, and antiangiogenic activity” (RSC Med Chem, 2023).

Key:
Assay type in all cases: functional
Conditions in all cases: read-out: GI
[1] = system: MOLT-4; test: Antiproliferative activity against human MOLT-4 cells assessed as cell growth inhibition at 10 uM incubated for 48 hrs by SRB assay relative to control
[2] = system: A549; test: Antiproliferative activity against human A549 cells assessed as cell growth inhibition at 10 uM incubated for 48 hrs by SRB assay relative to control
[3] = system: KM12; test: Antiproliferative activity against human KM12 cells assessed as cell growth inhibition at 10 uM incubated for 48 hrs by SRB assay relative to control
Method in brief: (§1)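 Cells plated in 96-well plates at […] cells/well and preincubated 24 h at 37 °C, 5% CO2. Time-zero plates were TCA-fixed. Compound was diluted in medium with 50 µg/mL gentamicin and cells exposed for 48 h. Adherent cells fixed with 10% final TCA; suspension cells with 16% final TCA. Plates stained with 0.4% SRB in 1% acetic acid, dye solubilized in 10 mM Trizma, absorbance read at 515 nm. Percent growth calculated against time-zero and control.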

[4] = system: SNB-19; test: Antiproliferative activity against human SNB-19 cells assessed as cell growth inhibition at 10 uM incubated for 48 hrs by SRB assay relative to control
Method in brief: (§2)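 Cells pre-incubated 24 h at 37°C, 5% CO2, then exposed to compound (DMSO stock diluted in medium with 50 µg/mL gentamicin) for 48 h. Adherent cells fixed with cold TCA (final 10%, 60 min, 4°C); suspension cells fixed with 16% TCA final. Stained with 0.4% SRB in 1% acetic acid for 10 min, dye solubilized in 10 mM Trizma base, absorbance read at 515 nm. Growth calculated against time-zero and untreated control plates.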

[5] = system: SF-268; test: Antiproliferative activity against human SF-268 cells assessed as cell growth inhibition at 10 uM incubated for 48 hrs by SRB assay relative to control
[6] = system: HOP-92; test: Antiproliferative activity against human HOP-92 cells assessed as cell growth inhibition at 10 uM incubated for 48 hrs by SRB assay relative to control; method in brief: as §1
[7] = system: Hs-578T; test: Antiproliferative activity against human Hs-578T cells assessed as cell growth inhibition at 10 uM incubated for 48 hrs by SRB assay relative to control; method in brief: as §1
[8] = system: SK-MEL-2; test: Antiproliferative activity against human SK-MEL-2 cells assessed as cell growth inhibition at 10 uM incubated for 48 hrs by SRB assay relative to control; method in brief: as §1
[9] = system: ACHN; test: Antiproliferative activity against human ACHN cells assessed as cell growth inhibition at 10 uM incubated for 48 hrs by SRB assay relative to control
[10] = system: BT-549; test: Antiproliferative activity against human BT-549 cells assessed as cell growth inhibition at 10 uM incubated for 48 hrs by SRB assay relative to control
[11] = system: OVCAR-3; test: Antiproliferative activity against human OVCAR-3 cells assessed as cell growth inhibition at 10 uM incubated for 48 hrs by SRB assay relative to control; method in brief: as §1
[12] = system: COLO 205; test: Antiproliferative activity against human COLO 205 cells assessed as cell growth inhibition at 10 uM incubated for 48 hrs by SRB assay relative to control
[13] = system: PC-3; test: Antiproliferative activity against human PC-3 cells assessed as cell growth inhibition at 10 uM incubated for 48 hrs by SRB assay relative to control
[14] = system: RXF 393; test: Antiproliferative activity against human RXF 393 cells assessed as cell growth inhibition at 10 uM incubated for 48 hrs by SRB assay relative to control; method in brief: as §1
[15] = system: CAKI-1; test: Antiproliferative activity against human CAKI-1 cells assessed as cell growth inhibition at 10 uM incubated for 48 hrs by SRB assay relative to control
[16] = system: RPMI-8226; test: Antiproliferative activity against human RPMI-8226 cells assessed as cell growth inhibition at 10 uM incubated for 48 hrs by SRB assay relative to control
[17] = system: SN12C; test: Antiproliferative activity against human SN12C cells assessed as cell growth inhibition at 10 uM incubated for 48 hrs by SRB assay relative to control
[18] = system: NCI-H226; test: Antiproliferative activity against human NCI-H226 cells assessed as cell growth inhibition at 10 uM incubated for 48 hrs by SRB assay relative to control; method in brief: as §1
[19] = system: OVCAR-8; test: Antiproliferative activity against human OVCAR-8 cells assessed as cell growth inhibition at 10 uM incubated for 48 hrs by SRB assay relative to control
[20] = system: NCI-H322M; test: Antiproliferative activity against human NCI-H322M cells assessed as cell growth inhibition at 10 uM incubated for 48 hrs by SRB assay relative to control
[21] = system: SNB-75; test: Antiproliferative activity against human SNB-75 cells assessed as cell growth inhibition at 10 uM incubated for 48 hrs by SRB assay relative to control; method in brief: as §2
[22] = system: Malme-3M; test: Antiproliferative activity against human Malme-3M cells assessed as cell growth inhibition at 10 uM incubated for 48 hrs by SRB assay relative to control
[23] = system: NCI/ADR-RES; test: Antiproliferative activity against human NCI-ADR-RES cells assessed as cell growth inhibition at 10 uM incubated for 48 hrs by SRB assay relative to control
[24] = system: SK-OV-3; test: Antiproliferative activity against human SK-OV-3 cells assessed as cell growth inhibition at 10 uM incubated for 48 hrs by SRB assay relative to control; method in brief: as §1
[25] = system: MCF7; test: Antiproliferative activity against human MCF7 cells assessed as cell growth inhibition at 10 uM incubated for 48 hrs by SRB assay relative to control
[26] = system: U-251; test: Antiproliferative activity against human U-251 cells assessed as cell growth inhibition at 10 uM incubated for 48 hrs by SRB assay relative to control; method in brief: as §2
[27] = system: IGROV-1; test: Antiproliferative activity against human IGROV-1 cells assessed as cell growth inhibition at 10 uM incubated for 48 hrs by SRB assay relative to control
[28] = system: OVCAR-5; test: Antiproliferative activity against human OVCAR-5 cells assessed as cell growth inhibition at 10 uM incubated for 48 hrs by SRB assay relative to control; method in brief: as §1
[29] = system: HT-29; test: Antiproliferative activity against human HT-29 cells assessed as cell growth inhibition at 10 uM incubated for 48 hrs by SRB assay relative to control; method in brief: as §1
[30] = system: SF-295; test: Antiproliferative activity against human SF-295 cells assessed as cell growth inhibition at 10 uM incubated for 48 hrs by SRB assay relative to control; method in brief: as §1
[31] = system: UACC-257; test: Antiproliferative activity against human UACC-257 cells assessed as cell growth inhibition at 10 uM incubated for 48 hrs by SRB assay relative to control; method in brief: as §2
[32] = system: SK-MEL-28; test: Antiproliferative activity against human SK-MEL-28 cells assessed as cell growth inhibition at 10 uM incubated for 48 hrs by SRB assay relative to control; method in brief: as §1
[33] = system: MDA-MB-468; test: Antiproliferative activity against human MDA-MB-468 cells assessed as cell growth inhibition at 10 uM incubated for 48 hrs by SRB assay relative to control
[34] = system: DU-145; test: Antiproliferative activity against human DU-145 cells assessed as cell growth inhibition at 10 uM incubated for 48 hrs by SRB assay relative to control

Row | SMILES | inhibition of growth at 10 µM [1] | inhibition of growth at 10 µM [2] | inhibition of growth at 10 µM [3] | inhibition of growth at 10 µM [4] | inhibition of growth at 10 µM [5] | inhibition of growth at 10 µM [6] | inhibition of growth at 10 µM [7] | inhibition of growth at 10 µM [8] | inhibition of growth at 10 µM [9] | inhibition of growth at 10 µM [10] | inhibition of growth at 10 µM [11] | inhibition of growth at 10 µM [12] | inhibition of growth at 10 µM [13] | inhibition of growth at 10 µM [14] | inhibition of growth at 10 µM [15] | inhibition of growth at 10 µM [16] | inhibition of growth at 10 µM [17] | inhibition of growth at 10 µM [18] | inhibition of growth at 10 µM [19] | inhibition of growth at 10 µM [20] | further results
1 | Cc1nc2c(cnn2-c2ccccc2)c(=O)n1-c1ccc(NC(=O)c2ccco2)cc1 | < 15% | < 15% | < 15% | < 15% | < 15% | < 15% | < 15% | < 15% | < 15% | < 15% | < 15% | < 15% | < 15% | < 15% | < 15% | 26.1% | < 15% | < 15% | < 15% | < 15% | inhibition of growth at 10 µM [21]: < 15%; inhibition of growth at 10 µM [22]: 16.6%; inhibition of growth at 10 µM [23]: < 15%; inhibition of growth at 10 µM [24]: < 15%; inhibition of growth at 10 µM [25]: 23.4%; inhibition of growth at 10 µM [26]: < 15%; inhibition of growth at 10 µM [27]: < 15%; inhibition of growth at 10 µM [28]: < 15%; inhibition of growth at 10 µM [29]: < 15%; inhibition of growth at 10 µM [30]: 15.3%; inhibition of growth at 10 µM [31]: < 15%; inhibition of growth at 10 µM [32]: < 15%; inhibition of growth at 10 µM [33]: 37.3%; inhibition of growth at 10 µM [34]: < 15%
2 | Cc1nc2c(cnn2-c2ccccc2)c(=O)n1-c1ccc(NC(=O)c2ccccc2)cc1 | 68.1% | 28.9% | 24.7% | 23.6% | 21.5% | 29.2% | 28.9% | < 15% | 36.7% | 39.1% | 16.8% | 20.2% | 29.5% | 18.9% | 33.4% | 43.6% | 24.3% | 44.7% | 38.4% | < 15% | inhibition of growth at 10 µM [21]: 43.2%; inhibition of growth at 10 µM [22]: 29.8%; inhibition of growth at 10 µM [23]: 30.4%; inhibition of growth at 10 µM [24]: 19%; inhibition of growth at 10 µM [25]: 47.1%; inhibition of growth at 10 µM [26]: < 15%; inhibition of growth at 10 µM [27]: < 15%; inhibition of growth at 10 µM [28]: < 15%; inhibition of growth at 10 µM [29]: 25.2%; inhibition of growth at 10 µM [30]: 46.5%; inhibition of growth at 10 µM [31]: 46.9%; inhibition of growth at 10 µM [32]: < 15%; inhibition of growth at 10 µM [33]: 71%; inhibition of growth at 10 µM [34]: 18.6%
